Experimental data as given in ChEMBL document CHEMBL3856258, “Phosphonate-based irreversible inhibitors of human γ-glutamyl transpeptidase (GGT). GGsTop is a non-toxic and highly selective inhibitor with critical electrostatic interaction with an active-site residue Lys562 for enhanced inhibitory activity” (Bioorg Med Chem, 2016).
The source made the active and inactive calls. The calls are words filed in the database; no cut-off is given here.

How the values were obtained:
[1] = Cytotoxicity against CHL cells assessed as chromatid gap at 1650 ug/ml preincubated for 6 hrs followed by 18 hrs incubation in fresh medium in absence of S9 fraction by Giemsa-staining-based microscopic analysis; format: toxicity, cell-based, Cricetulus griseus; settings: chinese hamster
[2] = Hydrolytic stability of the compound in D2O assessed as formation of monomethyl phosphonate and phenol at 23 degC up to 28 days by 31P NMR spectroscopy; format: physicochemical; settings: 672 h
[3] = test system: Salmonella typhimurium; assay: Genotoxicity in Salmonella typhimurium TA100 assessed as number of revertant colonies per plate at 61.7 ug/plate after 20 mins in absence of S9 fraction by Ames test (reference value: 123); format: toxicity, organism-based; settings: salmonella enterica subsp. enterica serovar typhimurium
[4] = test system: Salmonella typhimurium; assay: Genotoxicity in Salmonella typhimurium TA100 assessed as number of revertant colonies per plate at 185 ug/plate after 20 mins in absence of S9 fraction by Ames test (reference value: 123); format: toxicity, organism-based; settings: salmonella enterica subsp. enterica serovar typhimurium
[5] = test system: Salmonella typhimurium; assay: Genotoxicity in Salmonella typhimurium TA1535 assessed as number of revertant colonies per plate at 5000 ug/plate after 20 mins in absence of S9 fraction by Ames test (reference value: 15); format: toxicity, organism-based; settings: salmonella enterica subsp. enterica serovar typhimurium
[6] = test system: Salmonella typhimurium; assay: Genotoxicity in Salmonella typhimurium TA98 assessed as number of revertant colonies per plate at 556 ug/plate after 20 mins in absence of S9 fraction by Ames test (reference value: 21); format: toxicity, organism-based; settings: salmonella enterica subsp. enterica serovar typhimurium
[7] = test system: Salmonella typhimurium; assay: Genotoxicity in Salmonella typhimurium TA1537 assessed as number of revertant colonies per plate at 5000 ug/plate after 20 mins in absence of S9 fraction by Ames test (reference value: 9); format: toxicity, organism-based; settings: salmonella enterica subsp. enterica serovar typhimurium
[8] = test system: Salmonella typhimurium; assay: Genotoxicity in Salmonella typhimurium TA100 assessed as number of revertant colonies per plate at 61.7 ug/plate after 20 mins in presence of S9 fraction by Ames test (reference value: 142); format: toxicity, organism-based; settings: salmonella enterica subsp. enterica serovar typhimurium
[9] = test system: Salmonella typhimurium; assay: Genotoxicity in Salmonella typhimurium TA1535 assessed as number of revertant colonies per plate at 185 ug/plate after 20 mins in presence of S9 fraction by Ames test (reference value: 13); format: toxicity, organism-based; settings: salmonella enterica subsp. enterica serovar typhimurium
[10] = test system: Escherichia coli; assay: Genotoxicity in Escherichia coli WP2uvrA assessed as number of revertant colonies per plate at 20.6 ug/plate after 20 mins in presence of S9 fraction by Ames test (reference value: 26); format: toxicity; settings: s9, 20 min
[11] = test system: Escherichia coli; assay: Genotoxicity in Escherichia coli WP2uvrA assessed as number of revertant colonies per plate at 556 ug/plate after 20 mins in presence of S9 fraction by Ames test (reference value: 26); format: toxicity; settings: s9, 20 min
[12] = test system: Salmonella typhimurium; assay: Genotoxicity in Salmonella typhimurium TA1537 assessed as number of revertant colonies per plate at 20.6 ug/plate after 20 mins in presence of S9 fraction by Ames test (reference value: 15); format: toxicity, organism-based; settings: salmonella enterica subsp. enterica serovar typhimurium
[13] = test system: Salmonella typhimurium; assay: Genotoxicity in Salmonella typhimurium TA1537 assessed as number of revertant colonies per plate at 61.7 ug/plate after 20 mins in presence of S9 fraction by Ames test (reference value: 15); format: toxicity, organism-based; settings: salmonella enterica subsp. enterica serovar typhimurium
[14] = test system: Salmonella typhimurium; assay: Genotoxicity in Salmonella typhimurium TA1537 assessed as number of revertant colonies per plate at 1667 ug/plate after 20 mins in presence of S9 fraction by Ames test (reference value: 15); format: toxicity, organism-based; settings: salmonella enterica subsp. enterica serovar typhimurium
[15] = Cytotoxicity against CHL cells assessed as growth rate at 5.41 ug/ml preincubated for 6 hrs followed by 18 hrs incubation in fresh medium in absence of S9 fraction by MTT assay relative to control; format: toxicity, cell-based, Cricetulus griseus; settings: chinese hamster, read-out: Activity
[16] = Cytotoxicity against CHL cells assessed as growth rate at 13.5 ug/ml preincubated for 6 hrs followed by 18 hrs incubation in fresh medium in absence of S9 fraction by MTT assay relative to control; format: toxicity, cell-based, Cricetulus griseus; settings: chinese hamster, read-out: Activity
[17] = Cytotoxicity against CHL cells assessed as growth rate at 3300 ug/ml preincubated for 6 hrs followed by 18 hrs incubation in fresh medium in absence of S9 fraction by MTT assay relative to control; format: toxicity, cell-based, Cricetulus griseus; settings: chinese hamster, read-out: Activity
[18] = Cytotoxicity against CHL cells assessed as growth rate at 13.5 ug/ml preincubated for 6 hrs followed by 18 hrs incubation in fresh medium in presence of S9 fraction by MTT assay relative to control; format: toxicity, cell-based, Cricetulus griseus; settings: chinese hamster, read-out: Activity
[19] = Cytotoxicity against CHL cells assessed as growth rate at 33.8 ug/ml preincubated for 6 hrs followed by 18 hrs incubation in fresh medium in presence of S9 fraction by MTT assay relative to control; format: toxicity, cell-based, Cricetulus griseus; settings: chinese hamster, read-out: Activity
[20] = Cytotoxicity against CHL cells assessed as growth rate at 528 ug/ml preincubated for 6 hrs followed by 18 hrs incubation in fresh medium in presence of S9 fraction by MTT assay relative to control; format: toxicity, cell-based, Cricetulus griseus; settings: chinese hamster, read-out: Activity
[21] = Cytotoxicity against CHL cells assessed as growth rate at 2.16 ug/ml after 24 hrs in absence of S9 fraction by MTT assay relative to control; format: toxicity, cell-based, Cricetulus griseus; settings: chinese hamster, read-out: Activity
[22] = Cytotoxicity against CHL cells assessed as growth rate at 211 ug/ml after 24 hrs in absence of S9 fraction by MTT assay relative to control; format: toxicity, cell-based, Cricetulus griseus; settings: chinese hamster, read-out: Activity
[23] = Cytotoxicity against CHL cells assessed as growth rate at 528 ug/ml after 24 hrs in absence of S9 fraction by MTT assay relative to control; format: toxicity, cell-based, Cricetulus griseus; settings: chinese hamster, read-out: Activity
[24] = Cytotoxicity against CHL cells assessed as structural aberrations at 825 ug/ml preincubated for 6 hrs followed by 18 hrs incubation in fresh medium in absence of S9 fraction by Giemsa-staining-based microscopic analysis; format: toxicity, cell-based, Cricetulus griseus; settings: chinese hamster
[25] = Cytotoxicity against CHL cells assessed as chromatid gap at 3300 ug/ml preincubated for 6 hrs followed by 18 hrs incubation in fresh medium in absence of S9 fraction by Giemsa-staining-based microscopic analysis; format: toxicity, cell-based, Cricetulus griseus; settings: chinese hamster
[26] = Cytotoxicity against CHL cells assessed as structural aberrations at 1650 ug/ml after 24 hrs by Giemsa-staining-based microscopic analysis; format: toxicity, cell-based, Cricetulus griseus; settings: chinese hamster
[27] = test system: Glutathione hydrolase 1 proenzyme (Homo sapiens), P19440 [K562S]; assay: Inhibition of human GGT K562S mutant expressed in baculovirus infected High Five cells assessed as residual activity up to 1 mM using gamma-Glu-PNA as substrate after 5 mins by spectrophotometric method relative to control; settings: BTI-TN-5B1-4
Outline: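 Soluble N-terminal-truncated (Δ1–27) GGT was secreted by baculovirus-infected High Five cells (4 d, 27 °C) and purified from the medium on Con A and Q Sepharose. Activity was measured in 100 mM Tris-HCl pH 8.0 with 1 mM γ-Glu-PNA and 20 mM Gly-Gly at 37 °C, reading p-nitroaniline release continuously at 410 nm.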

[28] = Hydrolytic stability of compound in D2O at pH >8.5 by 31P NMR spectroscopy; format: physicochemical
[29] = Cytotoxicity against CHL cells assessed as number of cells with numerical aberrations at 1650 ug/ml preincubated for 6 hrs followed by 18 hrs incubation in fresh medium in absence of S9 fraction by Giemsa-staining-based microscopic analysis relative to control; format: toxicity, cell-based, Cricetulus griseus; settings: chinese hamster
[30] = Cytotoxicity against CHL cells assessed as number of cells with numerical aberrations at 3300 ug/ml preincubated for 6 hrs followed by 18 hrs incubation in fresh medium in presence of S9 fraction by Giemsa staining-based microscopic analysis relative to control; format: toxicity, cell-based, Cricetulus griseus; settings: chinese hamster
[31] = test system: Gamma-glutamyltranspeptidase 1 (Homo sapiens); assay: Inhibition of human wild-type N-terminal truncated GGT expressed in baculovirus infected High Five cells at 1 mM using gamma-Glu-PNA as substrate after 1 min by spectrophotometric method; settings: BTI-TN-5B1-4

Glutathione hydrolase 1 proenzyme (Homo sapiens), P19440 [K562S], sequence (P19440 whole entry K562S, the tested form may be a part): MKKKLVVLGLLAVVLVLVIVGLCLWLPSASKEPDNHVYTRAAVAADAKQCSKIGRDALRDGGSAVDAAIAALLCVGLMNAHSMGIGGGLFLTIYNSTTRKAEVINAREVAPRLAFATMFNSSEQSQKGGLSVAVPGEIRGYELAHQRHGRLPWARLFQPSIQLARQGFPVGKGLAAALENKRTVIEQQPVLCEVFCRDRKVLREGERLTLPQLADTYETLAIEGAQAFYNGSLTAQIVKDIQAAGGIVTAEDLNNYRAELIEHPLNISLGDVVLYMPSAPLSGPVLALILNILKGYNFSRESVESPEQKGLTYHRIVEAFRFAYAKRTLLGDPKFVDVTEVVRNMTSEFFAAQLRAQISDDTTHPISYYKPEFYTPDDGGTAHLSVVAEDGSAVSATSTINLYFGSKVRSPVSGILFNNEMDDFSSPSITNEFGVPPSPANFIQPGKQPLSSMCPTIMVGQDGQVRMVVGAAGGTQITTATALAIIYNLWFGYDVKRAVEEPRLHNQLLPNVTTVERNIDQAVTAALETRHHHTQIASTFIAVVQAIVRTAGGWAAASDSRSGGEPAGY

For `COP(=O)(CCC(N)C(=O)O)Oc1cccc(CC(=O)O)c1` (stereo unspecified), the Activity [1] was 0%, the Stability [2] was “Stable” and the Activity [3] was 148. For the same compound, the Activity [4] was 128, the Activity [5] was 13 and the Activity [6] was 29. The Activity [7] was 9, the Activity [8] was 133 and the Activity [9] was 13. The Activity [10] was 30, the Activity [11] was 27 and the Activity [12] was 17. It also gave an Activity [13] of 17, an Activity [14] of 18 and a viability at 18 h, 5.41 ug/ml [15] of 103%. The viability at 18 h, 13.5 ug/ml [16] was 100%, the viability at 18 h, 3300 ug/ml [17] was 97.1% and the viability at 18 h, 13.5 ug/ml [18] was 103%. It also gave a viability at 18 h, 33.8 ug/ml [19] of 101%, a viability at 18 h, 528 ug/ml [20] of 95.2% and a viability at 24 h, 2.16 ug/ml [21] of 98%. The viability at 24 h, 211 ug/ml [22] was 98.2%, the viability at 24 h, 528 ug/ml [23] was 96% and the Activity [24] was 3%. The Activity [25] was 0%, the Activity [26] was 1% and the Activity [27] was > 80%. For the same compound, the Stability [28] was “Unstable”, the Activity [29] was 0% and the Activity [30] was 1%. For the same compound, the inhibition [31] was “Active”.
